Published values collected from several papers.
Each line is one published result; the experiments were not run side by side.

Compound | target | assay | setting | measurement | value
Nc1ncc(-c2nc(N3CCOCC3)nc(N3CCOCC3)n2)c(C(F)F)n1 | Serine/threonine-protein kinase tousled-like 2 (TLK2, Homo sapiens, UniProt Q86UE8) | binding, competition with immobilised ligand | 10 µM | remaining binding | 100%
CCN(CC)CCCC[C@H](NC(=O)[C@H](CC(C)C)NC(=O)[C@H](C)NC(=O)[C@H](Cc1ccccc1)NC(=O)c1ccc(C(C)(C)C)cc1)C(=O)N[C@@H](CO)C(=O)OC | Kappa-type opioid receptor (Oprk1, Rattus norvegicus, UniProt P34975) | ligand displacement, radioligand | 10 µM | remaining binding | 9.5%
CC(C)C[C@H](NC(=O)[C@H]1O[C@@H]1C(=O)O)C(=O)NCCCCN=C(N)N | Cathepsin S (CTSS, Homo sapiens, UniProt P25774) | enzyme activity, inhibitor | 0.5 µM | inhibition | 97%
COc1ncccc1-c1cnn2ccc(N3CCN(C(=O)OC(C)C)CC3)nc12 | Cyclin-dependent kinase-like 2 (CDKL2, Homo sapiens, UniProt Q92772) | binding, competition with immobilised ligand | 1 µM | remaining binding | 53%
Cc1nn(C)cc1-c1nc2c(N3CCN(Cc4ccc(Cl)cc4)CC3)c(Cl)cnc2[nH]1 | Bone morphogenetic protein receptor type-1B (BMPR1B, Homo sapiens, UniProt O00238) | binding, competition with immobilised ligand | 1 µM | remaining binding | 100%
O=C1CC(c2c(O)cccc2O)Oc2cc(O)cc(O)c21 (centres unmarked) | Replicase polyprotein 1ab, main protease (rep, Severe acute respiratory syndrome coronavirus 2, UniProt P0DTD1) | enzyme activity, inhibitor | 20 µM | inhibition | 26.5%
CCOC(=O)c1ccc(OC(=O)CCCCCNC(=N)N)cc1 | Ubiquitin carboxyl-terminal hydrolase 2 (USP2, Homo sapiens, UniProt O75604) | enzyme activity, inhibitor | 10 µM | inhibition | 2%
Oc1cc(Br)cc(Br)c1Oc1ccc(Br)cc1Br | Sulfotransferase 1B1 (SULT1B1, Homo sapiens, UniProt O43704) | enzyme activity, substrate | – | Km | 26.7 µM
